For 27 compounds, AUC, F% and IC50 results are on record in ChEMBL document CHEMBL1128300, “Synthesis and in vivo evaluation of prodrugs of 9-[2-(phosphonomethoxy)ethoxy]adenine” (J Med Chem, 1995).

Series [1] relates to Mus musculus. In words: Concentration of the 9-[2-(Phosphonomethoxy)ethoxy]adenine in the blood following oral administration in mice. Format: ADME, organism-based. Details: unit not given here. Conditions: in vivo. The method, boiled down:
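Single 0.2 mmol/kg oral gavage dose to female BALB/c mice fasted 16 h, vehicle 1% carboxymethyl cellulose plus 1% Tween 80 in water. At each time point blood from three mice pooled, deproteinized with ice-cold ethanol at -20 °C, and parent phosphonate quantified by C18 HPLC with a gradient from pH 2.6 phosphate ion-pair buffer to 80% methanol.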

The subject of series [2] is Mus musculus. In words: % bioavailability in mice after oral administration of prodrug. Format: ADME, organism-based. To be noted: in vivo. An outline of the steps: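 Female BALB/c mice, fasted 16 h, single oral gavage 0.2 mmol/kg in 1% carboxymethyl cellulose plus 1% Tween 80 in water. Blood from three mice per time point pooled, ethanol-deproteinized, analysed by reversed-phase C18 HPLC (ion-pair phosphate buffer pH 2.6 / methanol gradient). Bioavailability as oral AUC of released parent phosphonate expressed as percent of intravenous AUC of its sodium salt.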

The test system of series [3] is Human immunodeficiency virus 2. The series can be described thus: Inhibitory activity against HIV-2, in peripheral blood lymphocytes.
Series [4] has as its system Feline immunodeficiency virus. In words: Inhibitory activity against Feline immunodeficiency virus. Format: functional, organism-based.
In series [5] the test system is Human immunodeficiency virus 1. In words: Inhibitory activity against HIV-1, in peripheral blood lymphocytes.
Series [6] relates to Simian immunodeficiency virus. The series can be described thus: Inhibitory activity against Simian immunodeficiency virus. Format: functional, organism-based.

SMILES strings stand for the structures.

The compound `CC(=O)Oc1ccccc1OP(=O)(COCCOn1cnc2c(N)ncnc21)Oc1ccccc1OC(C)=O` yielded an AUC in the series with Mus musculus [1] of 5. Also, in the series with Mus musculus [2], the F% came out at 10%.

For `COc1ccc(OP(=O)(COCCOn2cnc3c(N)ncnc32)Oc2ccc(OC)cc2)cc1`, the AUC with Mus musculus [1] amounted to 5. In addition, the F% in the series with Mus musculus [2] is on record as 10%.

`Nc1ncnc2c1ncn2OCCOCP(=O)(Oc1ccc(Br)cc1)Oc1ccc(Br)cc1` returned an AUC in the series on Mus musculus [1] of 3. In addition, the F% with Mus musculus [2] stood at 6%.

Turning to `Nc1ncnc2c1ncn2OCCOCP(=O)(OCCBr)OCCBr`, the AUC in the series with Mus musculus [1] is 4. In addition, the F% in the series on Mus musculus [2] is given as 8%.

In the series on Mus musculus [1], `Nc1ncnc2c1ncn2OCCOCP(=O)(Oc1ccccc1)Oc1ccccc1` gave an AUC of 13. Besides, in the series on Mus musculus [2], the F% is on record as 26%.

Take `Cc1ccccc1OP(=O)(COCCOn1cnc2c(N)ncnc21)Oc1ccccc1C`: the AUC with Mus musculus [1] was 11. For the same compound, in the series with Mus musculus [2], the F% amounted to 22%.

In the series on Mus musculus [1], `CC(=O)OCc1ccc(OP(=O)(COCCOn2cnc3c(N)ncnc32)Oc2ccc(COC(C)=O)cc2)cc1` registered an AUC of 0. The F% in the series with Mus musculus [2] was found to be 0%.

`Nc1ncnc2c1ncn2OCCOCP(=O)(OCC(Cl)Cl)OCC(Cl)Cl` yielded an AUC with Mus musculus [1] of 3. Further, in the series with Mus musculus [2], the F% came to 6%.

With `CCOCCOP(=O)(COCCOn1cnc2c(N)ncnc21)OCCOCC`, the AUC in the series with Mus musculus [1] is recorded as 0. Besides, the F% in the series on Mus musculus [2] was 0%.

Regarding `Nc1ncnc2c1ncn2OCCOCP(=O)(O)O`, the IC50 in series [3] came to 300 nM; in series [4] it was 1700 nM; in series [5], 200 nM; in series [6] it was 3000 nM.

In the series with Mus musculus [1], `COP(=O)(COCCOn1cnc2c(N)ncnc21)OC` returned an AUC of 0. Besides, the F% in the series with Mus musculus [2] is recorded as 0%.

As for `CC(C)(C)OC(=O)c1ccc(OP(=O)(COCCOn2cnc3c(N)ncnc32)Oc2ccc(C(=O)OC(C)(C)C)cc2)cc1`, the AUC in the series on Mus musculus [1] is 0. Besides, the F% with Mus musculus [2] is recorded as 0%.

For the compound `Nc1ncnc2c1ncn2OCCOCP(=O)(OCc1ccc(Br)cc1)OCc1ccc(Br)cc1`, the AUC in the series with Mus musculus [1] is on record as 1. Further, the F% in the series on Mus musculus [2] amounted to 2%.

Compound `CC(=O)Oc1ccc(COP(=O)(COCCOn2cnc3c(N)ncnc32)OCc2ccc(OC(C)=O)cc2)cc1` registered an AUC in the series on Mus musculus [1] of 4. For the same compound, in the series on Mus musculus [2], the F% worked out at 8%.

As to `CC(C)(C)C(=O)OCOP(=O)(COCCOn1cnc2c(N)ncnc21)OCOC(=O)C(C)(C)C`, the AUC in the series with Mus musculus [1] is reported as 15. Moreover, the F% with Mus musculus [2] is given as 30%.

In the case of `CC(C)(CCl)C(=O)OCOP(=O)(COCCOn1cnc2c(N)ncnc21)OCOC(=O)C(C)(C)CCl`, the AUC in the series on Mus musculus [1] is listed as 0. Moreover, in the series with Mus musculus [2], the F% was 0%.

In the series with Mus musculus [1], `Nc1ncnc2c1ncn2OCCOCP(=O)(OCc1ccccc1)OCc1ccccc1` returned an AUC of 2. The F% with Mus musculus [2] was 4%.

In the series with Mus musculus [1], `CC(C)C(=O)Oc1ccc(COP(=O)(COCCOn2cnc3c(N)ncnc32)OCc2ccc(OC(=O)C(C)C)cc2)cc1` yielded an AUC of 0.5. The F% with Mus musculus [2] is listed as 1%.

The compound `CCCCOP(=O)(COCCOn1cnc2c(N)ncnc21)OCCCC` yielded an AUC in the series on Mus musculus [1] of 0. Further, in the series on Mus musculus [2], the F% is given as 0%.

With `CC(C)OP(=O)(COCCOn1cnc2c(N)ncnc21)OCC(=O)OC(C)(C)C` (stereo unspecified), the AUC in the series on Mus musculus [1] was 0. Besides, the F% in the series on Mus musculus [2] was determined as 0%.

In turn, `CC(OC(=O)C(C)C)OP(=O)(COCCOn1cnc2c(N)ncnc21)OC(C)OC(=O)C(C)C` (stereo unspecified) gave an AUC with Mus musculus [1] of 12. In the series with Mus musculus [2], the F% is recorded as 24%.

The compound `CC(OC(=O)C(C)(C)C)OP(=O)(COCCOn1cnc2c(N)ncnc21)OC(C)OC(=O)C(C)(C)C` (stereo unspecified) had an AUC with Mus musculus [1] of 37. In addition, the F% in the series on Mus musculus [2] is reported as 74%.

For the compound `CC(C)OP(=O)(COCCOn1cnc2c(N)ncnc21)OC(C)C`, the AUC with Mus musculus [1] amounted to 5. Besides, the F% in the series with Mus musculus [2] came out at 10%.

Compound `CCOP(=O)(COCCOn1cnc2c(N)ncnc21)OCC` showed an AUC in the series with Mus musculus [1] of 4. In addition, the F% in the series with Mus musculus [2] came out at 8%.

In turn, `CC(=O)Oc1ccc(OP(=O)(COCCOn2cnc3c(N)ncnc32)Oc2ccc(OC(C)=O)cc2)cc1` registered an AUC in the series on Mus musculus [1] of 4. Besides, the F% in the series with Mus musculus [2] came out at 8%.

Consider `Nc1ncnc2c1ncn2OCCOCP(=O)(OCc1ccc(Cl)cc1)OCc1ccc(Cl)cc1`, for which, in the series with Mus musculus [1], the AUC stood at 4. Besides, in the series on Mus musculus [2], the F% is on record as 8%.

Take `Cl.Nc1ncnc2c1ncn2OCCOCP(=O)(Oc1ccccc1)Oc1ccccc1`: in the series with Mus musculus [1], the AUC is given as 25. In addition, the F% in the series with Mus musculus [2] is on record as 50%.
